Nine compounds from ChEMBL document CHEMBL1127322, “Selective protection and relative importance of the carboxylic acid groups of zaragozic acid A for squalene synthase inhibition” (J Med Chem, 1994) can be followed below.

Experiment [1] concerns Mus musculus. Kind of experiment: Tested in vivo for inhibition at a dose of 40 mg/kg, p.o. in oral mouse assay. In kind it is functional. In outline:
(§1)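 Mice (22.5–27.5 g, six per group) received compound orally as a suspension in 5% emulphor. After 30 min they were given [5-³H]-mevalonolactone sc (0.5 μCi/animal) and were killed 30 min later. Livers were saponified and extracted with petroleum ether, and nonsaponifiable dpm was counted. Inhibition was calculated against incorporation in control animals.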

In experiment [2] the test system is Mus musculus. Kind of experiment: Tested in vivo for inhibition at a dose of 40 mg/kg, p.o. in oral mouse assay; Not active. In kind it is functional, organism-based. Also noted: dose 40 mg/kg. In outline:
as §1

Experiment [3] deals with Mus musculus. Kind of experiment: Tested in vivo for inhibition at a dose of 24 mg/kg, p.o. in oral mouse assay. In kind it is functional. In outline: as §1
For experiment [4], the system named is Mus musculus. Kind of experiment: Effective dose required for 50 percent inhibition of mouse liver squalene synthase at a dose of 40 mg/kg, po.

Active and inactive are the calls of the source. The calls are words filed in the database; no cut-off is given here.

On to `C=C(CCC12OC(C(=O)O)C(O)(C(=O)OC)C(C(=O)O)(O1)[C@@H](OC(=O)/C=C/[C@@H](C)C[C@@H](C)CC)[C@H]2O)C(OC(C)=O)[C@H](C)Cc1ccccc1` (some centres undefined), for which testing at 40 mg/kg in the experiment with Mus musculus [1] gave an inhibition in vivo of 43%. `C=C(CCC12OC(C(=O)O)C(O)(C(=O)O)C(C(=O)OC)(O1)[C@@H](OC(=O)/C=C/[C@@H](C)C[C@@H](C)CC)[C@H]2O)C(OC(C)=O)[C@H](C)Cc1ccccc1` (some centres undefined): the inhibition result with Mus musculus [2] was “inactive”. On the same count and under the same terms, then `C=C(CCC12OC(C(=O)O)C(O)(C(=O)OC)C(C(=O)OC)(O1)[C@@H](OC(=O)/C=C/[C@@H](C)C[C@@H](C)CC)[C@H]2O)C(OC(C)=O)[C@H](C)Cc1ccccc1` (some centres undefined), with “inactive”. Consider `C=C(CCC12OC(C(=O)OC)C(O)(C(=O)O)C(C(=O)O)(O1)[C@@H](OC(=O)/C=C/[C@@H](C)C[C@@H](C)CC)[C@H]2O)C(OC(C)=O)[C@H](C)Cc1ccccc1` (some centres undefined), for which the inhibition in vivo (commonly the change of the read-out against control, counted positive when it falls) at 24 mg/kg in the experiment with Mus musculus [3] amounted to 32%.

`C=C(CCC12OC(C(=O)OCCC(C)C)C(O)(C(=O)O)C(C(=O)O)(O1)[C@@H](OC(=O)/C=C/[C@@H](C)C[C@@H](C)CC)[C@H]2O)C(OC(C)=O)[C@H](C)Cc1ccccc1` (some centres undefined) gave an inhibition in vivo at 40 mg/kg in the experiment with Mus musculus [1] of 62%.

In the experiment on Mus musculus [1], `C=C(CCC12OC(C(=O)O)C(O)(C(=O)O)C(C(=O)O)(O1)[C@@H](OC(=O)/C=C/[C@@H](C)C[C@@H](C)CC)[C@H]2O)C(OC(C)=O)[C@H](C)Cc1ccccc1` (some centres undefined) showed an inhibition in vivo at 40 mg/kg of 11%. For `C=C(CCC12OC(C(=O)OCc3ccccc3)C(O)(C(=O)O)C(C(=O)O)(O1)[C@@H](OC(=O)/C=C/[C@@H](C)C[C@@H](C)CC)[C@H]2O)C(OC(C)=O)[C@H](C)Cc1ccccc1` (some centres undefined), the inhibition in vivo at 24 mg/kg with Mus musculus [3] worked out at 36%.

Regarding `C=C(CCC12OC(C(=O)OCCC(C)C)C(O)(C(=O)O)C(C(=O)OC)(O1)[C@@H](OC(=O)/C=C/[C@@H](C)C[C@@H](C)CC)[C@H]2O)C(OC(C)=O)[C@H](C)Cc1ccccc1` (some centres undefined), the inhibition entry with Mus musculus [2] was “inactive”. In the case of `C=C(CCC12OC(C(=O)OCCC(C)C)C(O)(C(=O)OC)C(C(=O)O)(O1)[C@@H](OC(=O)/C=C/[C@@H](C)C[C@@H](C)CC)[C@H]2O)C(OC(C)=O)[C@H](C)Cc1ccccc1` (some centres undefined), in the experiment on Mus musculus [4], the ED50 (usually the dose that gives a 50% effect, or the effect in half of the subjects) was 18 mg/kg.
